Assays:
Type in all cases: functional
OVCAR-8 = assay: Anticancer activity against human OVCAR8 cells assessed as cell growth at 10^-5 M after 48 hrs by SRB assay; settings: OVCAR-8, 48 h, read-out: Activity
A498 = assay: Anticancer activity against human A498 cells assessed as cell growth at 10^-5 M after 48 hrs by SRB assay; settings: A498, 48 h, read-out: Activity
How it was run: (§1)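 NCI-60 single-dose screen at one concentration. Cells grown in RPMI 1640 with 5% FBS and 2 mM L-glutamine, plated at 5000–40,000 cells/well, and pre-incubated 24 h at 37 °C in 5% CO2 before DMSO-dissolved drug was added. Cells fixed with TCA, SRB-stained, absorbance read at 515 nm. Percent growth calculated against time-zero and untreated control plates.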

MCF7 = assay: Anticancer activity against human MCF7 cells assessed as cell growth at 10^-5 M after 48 hrs by SRB assay; settings: MCF7, 48 h, read-out: Activity; how it was run: as §1
UACC-62 = assay: Anticancer activity against human UACC62 cells assessed as cell growth at 10^-5 M after 48 hrs by SRB assay; settings: UACC-62, 48 h, read-out: Activity
How it was run: (§2)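 NCI-60 single-dose screen: cells in RPMI 1640 with 5% FBS and 2 mM L-glutamine, plated at 5000–40,000 cells/well by doubling time, and preincubated 24 h at 37 °C. Compound given at one concentration from DMSO stock. Cells TCA-fixed and SRB-stained, absorbance at 515 nm. Percent growth relative to time-zero and untreated controls; inhibition % = 100 − growth %.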

OVCAR-3 = assay: Anticancer activity against human OVCAR3 cells assessed as cell growth at 10^-5 M after 48 hrs by SRB assay; settings: OVCAR-3, 48 h, read-out: Activity
NCI-H23 = assay: Anticancer activity against human NCI-H23 cells assessed as cell growth at 10^-5 M after 48 hrs by SRB assay; settings: NCI-H23, 48 h, read-out: Activity
MOLT-4 = assay: Anticancer activity against human MOLT4 cells assessed as cell growth at 10^-5 M after 48 hrs by SRB assay; settings: MOLT-4, 48 h, read-out: Activity
COLO 205 = assay: Anticancer activity against human COLO205 cells assessed as cell growth at 10^-5 M after 48 hrs by SRB assay; settings: COLO 205, 48 h, read-out: Activity; how it was run: as §1
T47D = assay: Anticancer activity against human T47D cells assessed as cell growth at 10^-5 M after 48 hrs by SRB assay; settings: read-out: Activity; how it was run: as §2
SK-OV-3 = assay: Anticancer activity against human SKOV3 cells assessed as cell growth at 10^-5 M after 48 hrs by SRB assay; settings: SK-OV-3, 48 h, read-out: Activity
SF-268 = assay: Anticancer activity against human SF268 cells assessed as cell growth at 10^-5 M after 48 hrs by SRB assay; settings: SF-268, 48 h, read-out: Activity
MDA-MB-231 = assay: Anticancer activity against human MDA-MB-231 cells assessed as cell growth at 10^-5 M after 48 hrs by SRB assay; settings: MDA-MB-231, 48 h, read-out: Activity; how it was run: as §1
Malme-3M = assay: Anticancer activity against human MALME-3M cells assessed as cell growth at 10^-5 M after 48 hrs by SRB assay; settings: read-out: Activity; how it was run: as §1
SNB-19 = assay: Anticancer activity against human SNB19 cells assessed as cell growth at 10^-5 M after 48 hrs by SRB assay; settings: SNB-19, 48 h, read-out: Activity
NCI-H322M = assay: Anticancer activity against human NCI-H322M cells assessed as cell growth at 10^-5 M after 48 hrs by SRB assay; settings: read-out: Activity
SNB-75 = assay: Anticancer activity against human SNB75 cells assessed as cell growth at 10^-5 M after 48 hrs by SRB assay; settings: SNB-75, 48 h, read-out: Activity; how it was run: as §2
BT-549 = assay: Anticancer activity against human BT549 cells assessed as cell growth at 10^-5 M after 48 hrs by SRB assay; settings: BT-549, 48 h, read-out: Activity; how it was run: as §1
DU-145 = assay: Anticancer activity against human DU145 cells assessed as cell growth at 10^-5 M after 48 hrs by SRB assay; settings: DU-145, 48 h, read-out: Activity; how it was run: as §1
SN12C = assay: Anticancer activity against human SN12C cells assessed as cell growth at 10^-5 M after 48 hrs by SRB assay; settings: read-out: Activity
RXF 393 = assay: Anticancer activity against human RXF393 cells assessed as cell growth at 10^-5 M after 48 hrs by SRB assay; settings: RXF 393, 48 h, read-out: Activity
ACHN = assay: Anticancer activity against human ACHN cells assessed as cell growth at 10^-5 M after 48 hrs by SRB assay; settings: read-out: Activity; how it was run: as §1
NCI-H460 = assay: Anticancer activity against human NCI-H460 cells assessed as cell growth at 10^-5 M after 48 hrs by SRB assay; settings: NCI-H460, 48 h, read-out: Activity
U-251 = assay: Anticancer activity against human U251 cells assessed as cell growth at 10^-5 M after 48 hrs by SRB assay; settings: U-251, 48 h, read-out: Activity; how it was run: as §2
M14 = assay: Anticancer activity against human M14 cells assessed as cell growth at 10^-5 M after 48 hrs by SRB assay; settings: M14, 48 h, read-out: Activity; how it was run: as §1
KM12 = assay: Anticancer activity against human KM12 cells assessed as cell growth at 10^-5 M after 48 hrs by SRB assay; settings: KM12, 48 h, read-out: Activity; how it was run: as §1
MDA-MB-468 = assay: Anticancer activity against human MDA-MB-468 cells assessed as cell growth at 10^-5 M after 48 hrs by SRB assay; settings: MDA-MB-468, 48 h, read-out: Activity
OVCAR-5 = assay: Anticancer activity against human OVCAR5 cells assessed as cell growth at 10^-5 M after 48 hrs by SRB assay; settings: OVCAR-5, 48 h, read-out: Activity
NCI/ADR-RES = assay: Anticancer activity against human NCI/ADR-RES cells assessed as cell growth at 10^-5 M after 48 hrs by SRB assay; settings: read-out: Activity
HT-29 = assay: Anticancer activity against human HT-29 cells assessed as cell growth at 10^-5 M after 48 hrs by SRB assay; settings: HT-29, 48 h, read-out: Activity; how it was run: as §1
RPMI-8226 = assay: Anticancer activity against human RPMI8226 cells assessed as cell growth at 10^-5 M after 48 hrs by SRB assay; settings: RPMI-8226, 48 h, read-out: Activity
SK-MEL-28 = assay: Anticancer activity against human SK-MEL-28 cells assessed as cell growth at 10^-5 M after 48 hrs by SRB assay; settings: SK-MEL-28, 48 h, read-out: Activity
SF-539 = assay: Anticancer activity against human SF539 cells assessed as cell growth at 10^-5 M after 48 hrs by SRB assay; settings: SF-539, 48 h, read-out: Activity

Structure (SMILES): COc1cccc(-c2nc3sccn3c2-c2ccnc(NCCNC(=O)Nc3cccc(C(F)(F)F)c3)n2)c1
- growth at 10 µM (OVCAR-8): 21.3%
- growth at 10 µM (A498): 61.6%
- growth at 10 µM (MCF7): 54.8%
- growth at 10 µM (UACC-62): 50.5%
- growth at 10 µM (OVCAR-3): 66.3%
- growth at 10 µM (NCI-H23): 83.8%
- growth at 10 µM (MOLT-4): 36.7%
- growth at 10 µM (COLO 205): 57.6%
- growth at 10 µM (T47D): 42.9%
- growth at 10 µM (SK-OV-3): 78.6%
- growth at 10 µM (SF-268): 62.3%
- growth at 10 µM (MDA-MB-231): 43.6%
- growth at 10 µM (Malme-3M): 85.1%
- growth at 10 µM (SNB-19): 74.8%
- growth at 10 µM (NCI-H322M): 81.3%
- growth at 10 µM (SNB-75): 71.8%
- growth at 10 µM (BT-549): 71.9%
- growth at 10 µM (DU-145): 79.8%
- growth at 10 µM (SN12C): 68.8%
- growth at 10 µM (RXF 393): 6.3%
- growth at 10 µM (ACHN): 46.2%
- growth at 10 µM (NCI-H460): 45.1%
- growth at 10 µM (U-251): 58.1%
- growth at 10 µM (M14): 39.2%
- growth at 10 µM (KM12): 33.5%
- growth at 10 µM (MDA-MB-468): 39.6%
- growth at 10 µM (OVCAR-5): 103%
- growth at 10 µM (NCI/ADR-RES): 27.2%
- growth at 10 µM (HT-29): 44.1%
- growth at 10 µM (RPMI-8226): 20.4%
- growth at 10 µM (SK-MEL-28): 78.4%
- growth at 10 µM (SF-539): 77.9%

Structure (SMILES): O=C(NCCNc1nccc(-c2c(-c3cccc(O)c3)nc3sccn23)n1)Nc1cc(C(F)(F)F)cc(C(F)(F)F)c1
- growth at 10 µM (OVCAR-8): 52.8%
- growth at 10 µM (A498): 86%
- growth at 10 µM (MCF7): 67.5%
- growth at 10 µM (UACC-62): 54.4%
- growth at 10 µM (OVCAR-3): 82.2%
- growth at 10 µM (NCI-H23): 90.9%
- growth at 10 µM (MOLT-4): 60.2%
- growth at 10 µM (COLO 205): 45.1%
- growth at 10 µM (T47D): 72%
- growth at 10 µM (SK-OV-3): 89.3%
- growth at 10 µM (SF-268): 69.4%
- growth at 10 µM (MDA-MB-231): 41.4%
- growth at 10 µM (Malme-3M): 60.5%
- growth at 10 µM (SNB-19): 90.8%
- growth at 10 µM (NCI-H322M): 87%
- growth at 10 µM (SNB-75): 66.1%
- growth at 10 µM (BT-549): 87.6%
- growth at 10 µM (DU-145): 97.1%
- growth at 10 µM (SN12C): 82.8%
- growth at 10 µM (RXF 393): 41.4%
- growth at 10 µM (ACHN): 65.9%
- growth at 10 µM (NCI-H460): 51.8%
- growth at 10 µM (U-251): 77%
- growth at 10 µM (M14): 21.4%
- growth at 10 µM (KM12): 43.1%
- growth at 10 µM (MDA-MB-468): 57.8%
- growth at 10 µM (OVCAR-5): 96.5%
- growth at 10 µM (NCI/ADR-RES): 87.8%
- growth at 10 µM (HT-29): 63.1%
- growth at 10 µM (RPMI-8226): 45.7%
- growth at 10 µM (SK-MEL-28): 68.8%
- growth at 10 µM (SF-539): 96.5%

Structure (SMILES): COc1cccc(-c2nc3sccn3c2-c2ccnc(NCCNC(=O)c3cc(N4CCOCC4)cc(C(F)(F)F)c3)n2)c1
- growth at 10 µM (A498): 86%
- growth at 10 µM (MCF7): 84.9%
- growth at 10 µM (UACC-62): 50.9%
- growth at 10 µM (OVCAR-3): 96.3%
- growth at 10 µM (NCI-H23): 110%
- growth at 10 µM (MOLT-4): 60%
- growth at 10 µM (COLO 205): 73.3%
- growth at 10 µM (T47D): 86.3%
- growth at 10 µM (SK-OV-3): 99.4%
- growth at 10 µM (SF-268): 85.7%
- growth at 10 µM (MDA-MB-231): 80.4%
- growth at 10 µM (Malme-3M): 80.8%
- growth at 10 µM (SNB-19): 103%
- growth at 10 µM (NCI-H322M): 96.6%
- growth at 10 µM (SNB-75): 72.2%
- growth at 10 µM (BT-549): 81.1%
- growth at 10 µM (DU-145): 94.6%
- growth at 10 µM (SN12C): 89.3%
- growth at 10 µM (RXF 393): 72.6%
- growth at 10 µM (ACHN): 80.1%
- growth at 10 µM (NCI-H460): 95.6%
- growth at 10 µM (U-251): 100%
- growth at 10 µM (M14): 65.3%
- growth at 10 µM (KM12): 83.2%
- growth at 10 µM (MDA-MB-468): 98.1%
- growth at 10 µM (OVCAR-5): 110%
- growth at 10 µM (NCI/ADR-RES): 76.5%
- growth at 10 µM (HT-29): 58.5%
- growth at 10 µM (RPMI-8226): 39.1%
- growth at 10 µM (SK-MEL-28): 88.2%
- growth at 10 µM (SF-539): 101%

From ChEMBL document CHEMBL1914423, “New imidazo[2,1-b]thiazole derivatives: synthesis, in vitro anticancer evaluation, and in silico studies” (Eur J Med Chem, 2011)
